tolC growth inh: growth inhibitors of E. coli BW25113 tolC mutant. actives 2.2% (n = 65,000). growth inhibition, % at 10 µM (by protocol). OD615;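 active means growth inhibition at or above a cutoff equal to the mean over every tested compound plus 3 SD, cut at about 60% in these data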;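 further: growth measured after 20 h incubation at 37 °C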
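Test system: tolC-deleted E. coli BW25113 | Medium: LB with kanamycin 50 µg/mL | Compound dosing: Single concentration, 10 µM final per compound | Schedule: 37 °C, 20 h exposure | Measured by: OD at 615 nm | Evaluation: Percent growth inhibition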
HUVEC inhibit: inhibitors of human endothelial cell proliferation; HUVEC proliferation, CellTiter-Glo luminescence, 72 h; stronger effect = lower value; viability, % at 10 µM (by protocol); actives 1.1% (n = 86,000);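 active means viability at or below 30%; inactive means viability above 30%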;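 further: 100% = median luminescence of DMSO-only cell control wells on each plate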
Jurkat tox 60K: reduces viability or proliferation of Jurkat cells | Jurkat E6.1 viability, ATP luminescence, 48 h | inhibition, % at 4 µM | actives 1.2% (n = 56,000) | AID 463;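 active means inhibition above the mean inhibition of all tested compounds plus 3 SD, cut at about 28% in these data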
E coli WT exp: blocks growth of wild type E. coli BW25113 | actives 0.15% (n = 98,000) | AID 710 | OD600 absorbance | growth inhibition, % at 100 µM;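 active means growth inhibition above about 50% at one test dose, limit read from the data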;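 further: growth measured after 20 h incubation at 37 °C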
H69AR inhibit: growth inhibitors of human H69AR lung tumor cells. H69AR lung tumor viability, ATP luminescence, 72 h; stronger effect = lower value. viability, % at 10 µM. actives 6% (n = 85,000);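 active means viability at or below 40%; inactive means viability above 40%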;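 further: multidrug resistant small cell line overexpressing MRP-1 efflux transporter; 100% = mean luminescence of untreated control wells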
Lung fibro prol: blocks proliferation of human lung fibroblasts; AID 719; LL 47 human lung fibroblast viability, ATP luminescence; stronger effect = lower value; viability, % at 10 µM; actives 1.1% (n = 85,000);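 active means viability at or below 50% in the single dose screen; inactive means viability above 50%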;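 further: compound exposure lasted 72 h before the ATP readout; 100% = median luminescence of untreated cell-only wells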
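test system = LL 47 human lung fibroblasts | amount = 1,150 fibroblasts seeded per well | medium = 15% FBS in IMEM | times = overnight cell rest, 72 h compound treatment at 37 °C | measured by = CellTiter-Glo luminescence measuring cellular ATP | read-out = viability percentage against median untreated-cell control | benchmarks = cell-only wells, no compound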
* = called active by the depositor; · = no result given. Sampled rows, rich in hits. Any-hit rate of the full collection: about 6.4%.

SMILES	tolC growth inh	HUVEC inhibit	Jurkat tox 60K	E coli WT exp	H69AR inhibit	Lung fibro prol
O=C1CC(c2ccco2)CC(O)=C1C=Nc1cc(Cl)ccc1O (stereo not drawn)	-6	77	·	1	5.3*	99
O=C(O)CCCN=CC1=C(O)C(C(=O)c2ccccc2)CCC1=O (stereo not drawn)	·	103	·	·	95	97
O=C(OCC(F)(F)C(F)F)c1ccccc1C(=O)Oc1ccc(F)cc1F	-7	98	6	0	95	97
COc1ccc(NS(=O)(=O)c2c(C)cc(C)cc2C)cc1	·	91	·	-8	16*	101
CCOc1ccc2[nH]c(=O)c(CN(Cc3ccco3)Cc3nnnn3Cc3ccccc3)cc2c1	23	86	9	2	38*	99
COc1ccccc1OCC(=O)N(Cc1nc(-c2ccccc2)no1)C1CCCCC1	62*	94	-4	-16	96	95
CCc1c(O)nc(SCc2ccccc2)n(C(C)CC)c1=O (stereo not drawn)	70*	106	-13	8	102	100
O=C(O)COc1ccc2c3c(c(=O)oc2c1)CCC3	·	100	·	9	90	103
CCCCOc1ccccc1NC(=O)Cn1c(-c2nonc2N)nc2ccccc21	-4	·	33*	-9	·	·
COc1cc(-c2nc3ccccn3c2NCC2CCCO2)ccc1O (stereo not drawn)	-13	88	2	0	27*	89
CCN1CCN(c2ncc(C(=O)Nc3ccccc3C(=O)OC)c3ccccc23)CC1	-2	65	1	6	49	80
O=c1c2cnn(-c3ccc(F)cc3)c2ncn1Cc1ccccc1	·	98	·	·	82	98
CCOC(=O)N1CCC(NC(=O)c2ccc(CS(=O)(=O)c3ccccc3C)o2)CC1	7	93	2	2	99	98
CN(C)Cc1nc2c(c(=O)[nH]1)C1(CCCCC1)Cc1ccccc1-2	62*	83	7	3	7.2*	73
Cc1ccc2nc(-c3ccc(NC(=O)c4ccco4)cc3)[nH]c2c1	-4	63	-4	-8	51	101
Cc1ccc(Nc2nc(CSc3nnnn3-c3ccccc3)cs2)cc1	94*	74	0	-20	98	92
Cc1onc(-c2c(F)cccc2Cl)c1C(=O)Nc1sc2c(c1C#N)CCC(C(C)(C)C)C2 (stereo not drawn)	·	75	·	·	80	72
COc1ccc(C(=O)c2sc(NC(C)C)nc2N)cc1OC	7	106	·	4	81	104
C=CCn1c(Cc2ccc(OC)cc2)nnc1SCC(=O)NCCc1ccccc1	·	102	·	6	99	106
CCCCC(=O)Nc1cc(C(=O)NCCc2ccccc2)ccc1Cl	·	·	·	-1	·	·
CCC(CC)c1nnc(NC(=O)c2c(-c3ccccc3)noc2C)s1	79*	99	2	-2	76	101
COc1ccc(OC)c(NC(=O)CSc2nnc(Cn3nnc4ccccc43)n2C)c1	·	101	·	4	100	99
O=C(Nc1ccsc1C(=O)NC1CCCCC1)c1ccccc1	·	·	·	4	·	·
O=C(COc1ccc(S(=O)(=O)NC2CCCCC2)cc1)NCCC1=CCCCC1	·	61	·	·	66	97
CCOc1ccccc1C(=O)OCC(=O)Nc1ccc(OC(F)F)cc1	·	·	·	-5	·	·
SMILES	tolC growth inh	HUVEC inhibit	Jurkat tox 60K	E coli WT exp	H69AR inhibit	Lung fibro prol
Cn1c(=O)n(C)c2cc(NC(=O)CCl)ccc21	·	54	·	12	1.5*	42*
COC(=O)c1c(C(=O)OC)n(CCCN)c2ccc(C)cc12	-13	87	·	8	102	93
CCCn1c(C(C)NC(=O)c2ccccc2)nc2ccccc21 (stereo not drawn)	5	·	·	·	·	·
CCOC(=O)c1[nH]c2cc(OC)c(OC)cc2c1NC(=O)c1ccc2c(c1)OCO2	15	88	·	-7	26*	68
COc1ccc(N2C(=O)NC3CC2(C)Oc2ccc(Br)cc23)cc1OC (stereo not drawn)	25	91	4	-5	38*	83
COc1cc(N=c2ssnc2Cl)cc(OC)c1	-1	90	1	24	0.0*	70
O=C(CCN1CCc2ccccc2C1)c1ccc2c(c1)OCCO2	-9	87	-5	7	0.7*	80
CCn1cc(C(=O)Nc2nncs2)c(=O)c2cc(F)c(N3CCN(C(=O)c4ccco4)CC3)cc21	100*	80	6	·	72	106
O=C(CC1C(=O)NC2CCCCC2N1C(=O)c1ccc(F)cc1)Nc1ccccc1 (stereo not drawn)	·	90	·	4	75	92
CCOc1cc(/C=C2/C(=N)N3C=CSC3=NC2=O)ccc1OCCCOc1ccccc1C	·	18*	·	-8	6.5*	32*
Cc1ccc(NC(=O)NC2CCN(S(=O)(=O)c3ccc(F)cc3)CC2)cc1	·	101	·	·	86	101
O=C(CSc1nnnn1-c1ccc2c(c1)OCO2)NCc1cccs1	6	98	-5	8	66	103
CC(=O)Nc1ccccc1NC(=O)CN(C)S(=O)(=O)c1ccc(C)cc1	-3	100	-8	9	99	108
O=c1cc(-c2ccccc2)[nH]c2nc3ccccc3n12	4	53	47*	-5	14*	66
COc1cccc(-c2ccc(C#N)c(OC(=O)c3c(Cl)cccc3Cl)n2)c1	·	61	·	-15	44	85
Cn1c(Cc2cccs2)nnc1SC/C=C/c1ccccc1	11	92	-3	-1	95	100
Cc1ccc(NC(=O)c2oc3ccc(S(=O)(=O)N4CCC5(CC4)OCCO5)cc3c2C)cc1C	·	70	·	·	101	96
Cc1cc(C)n(-c2nc(Nc3ccccc3C(F)(F)F)nc(-n3nc(C)cc3C)n2)n1	·	15*	·	·	8.1*	27*
Cc1ccccc1OCCCC(=O)Nc1ccccc1C(F)(F)F	·	·	·	4	·	·
CN1CCN(Cc2nc3c(c(=O)n(C)c(=O)n3C)n2Cc2ccccc2Cl)CC1	-5	·	-1	·	·	·
O=C(CCSc1nnc(-c2ccncc2)o1)Nc1ccccc1	-6	102	3	0	103	107
CC(=O)Nc1ccc2nc(C3CCCCC3)[nH]c2c1	-8	·	3	10	·	·
Cc1cccc(Nc2nc(NCc3ccco3)nc(N3CCOCC3)n2)c1	62*	7.9*	8	-13	53	84
Cn1cccc1-c1nc2ccc(NC(=O)c3ccco3)cc2[nH]1	6	127	-5	1	71	105
COC(=O)c1ccc2c(=O)n(CCC3=CCCCC3)c(SCC(=O)N3CCCC3)nc2c1	-7	78	·	·	48	100
N#Cc1c(NC(=O)c2cc(C3CC3)on2)sc2c1CCC2	4	61	3	1	33*	99

Compound activity: PubChem, several laboratories
